Scp1 inh – blocks human Scp-1 phosphatase activity; inhibition, % at 20 µM; Recombinant Scp1, phosphopeptide, malachite green phosphate absorbance; AID 493091; Q9GZU7; 340,000 tested, 0.88% active;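 active means inhibition above about 50% at 20 µM, limit read from the data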;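 further: plate controls were DMSO wells with enzyme for no effect and wells lacking enzyme for full effect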
Target sequence (Q9GZU7 76-261 limits assumed): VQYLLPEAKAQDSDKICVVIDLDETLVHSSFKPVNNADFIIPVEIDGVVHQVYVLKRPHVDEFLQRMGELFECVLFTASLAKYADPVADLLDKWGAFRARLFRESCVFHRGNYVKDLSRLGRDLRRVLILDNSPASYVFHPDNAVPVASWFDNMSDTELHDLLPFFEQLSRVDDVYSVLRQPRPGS
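Test system: SCP-1 phosphatase catalytic domain, residues 76-261 | Compound dosing: One concentration, 20 µM, with 1.0% DMSO | Schedule: 45 min room-temperature reaction, 5 min colour, 30 min stabiliser | Detection: Absorbance at 630 nm | Read-out basis: % inhibition of SCP-1 phosphate liberation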
DNMT1 inh – DNMT1 (human) enzyme inhibition; DNMT1 molecular beacon, Hinp1I cleavage, fluorescence; P26358; 360,000 tested, 0.83% active; inhibition (reported as % activation of signal), % at 10 µM; in the data active means inhibition above about 50%
SUMO1-SIM PPI – modulators of human SUMO1-mediated protein-protein interactions | 360,000 tested, 0.33% active | SUMO1 binding to a labelled peptide, TR-FRET, 1 h | AID 602429 | inhibition, % at 20 µM; in the data active means inhibition above about 37%
CASP6 VEID inh – blocks human caspase-6 cleavage activity | P55212 | 350,000 tested, 0.53% active | inhibition, % at 12.5 µM | purified caspase-6, Z-VEID-R110 cleavage fluorescence;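 active means mean inhibition across replicates at least about 35%, with every replicate also reaching that limit, limit read from the data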;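 further: 0% = median of neutral control wells and 100% = no fluorescence left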
Target sequence (P55212 24-179 limits assumed): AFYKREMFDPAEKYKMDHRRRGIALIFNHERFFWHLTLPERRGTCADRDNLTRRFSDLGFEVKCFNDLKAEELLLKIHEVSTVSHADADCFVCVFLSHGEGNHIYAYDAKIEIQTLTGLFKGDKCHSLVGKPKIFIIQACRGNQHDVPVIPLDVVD
Target sequence (P55212 194-293 limits assumed): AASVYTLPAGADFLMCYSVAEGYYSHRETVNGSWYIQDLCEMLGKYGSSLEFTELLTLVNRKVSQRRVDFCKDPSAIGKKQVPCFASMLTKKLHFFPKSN
LMPTP inh – blocks human LMPTP phosphatase | AID 651560 | 360,000 tested, 0.22% active | inhibition, % at 20 µM | P24666 | recombinant LMPTP-A, OMFP fluorogenic substrate, fluorescence intensity;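 active means compounds that cut the enzyme signal by at least half of the control window in the single-dose screen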;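 further: plate controls were DMSO wells with enzyme plus substrate for no effect and substrate without enzyme for full effect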
Target sequence (P24666 whole entry, looked up): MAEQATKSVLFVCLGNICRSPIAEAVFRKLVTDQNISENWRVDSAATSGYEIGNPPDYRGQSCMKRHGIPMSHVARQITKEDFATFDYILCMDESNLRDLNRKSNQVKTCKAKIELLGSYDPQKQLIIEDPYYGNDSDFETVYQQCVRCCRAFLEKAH
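Assay system: LMPTP-A enzyme. Input: 0.625 nM LMPTP-A final. Probe or stimulus: 400 µM OMFP. Compound dosing: single 20 µM dose. Schedule: 50 min dark incubation at room temperature. Detection: fluorescence intensity of OMFP turnover product. Read-out: percent inhibition versus substrate-only and uninhibited controls. Benchmarks: no-enzyme low control, uninhibited high control.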
STEP block – inhibitors of human striatal-enriched phosphatase STEP; inhibition, % at 20 µM; recombinant STEP, OMFP fluorogenic substrate, fluorescence; 360,000 tested, 0.25% active; P54829;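 active means inhibition at 20 µM, scaled per plate between control wells, above about 37%, limit read from the data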;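 further: 0% = DMSO with enzyme and substrate and 100% = substrate only without enzyme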
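Also added – OMFP at 25 µM · Test system – STEP tyrosine phosphatase · Technique – FITC-channel fluorescence of OMFP product · Schedule – 20 min at room temperature, dark · Evaluation – control-normalized % inhibition with plate pattern correction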
DNMT1 confirm – confirmation of human DNMT1 inhibitors; shares compounds with DNMT1 inh; DNMT1 molecular beacon HinP1I cleavage, fluorescence; inhibition, % at 10 µM; 2,300 tested, 8% active; AID 602385;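 active means average inhibition of at least 30% in the single-concentration confirmation test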
Beacon interf – counter-screen for DNMT1 inhibitors: spectral interference; shares compounds with DNMT1 inh; DNMT1 molecular beacon spectral interference counterscreen, fluorescence 485/520; activation (fluorescence interference), % at 10 µM; 2,300 tested, 1% active;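 active means activation of at least 30% at 10 µM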;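 further: DNMT1 catalytic domain with a HinP1I cleavage step and a FAM/dabcyl DNA beacon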
* marks the source's active call; other numbers are inactive results; ! = not active in a repeat. Compounds with a hit are over-represented: about 1.7% of the library has one in this group of screens.

For CCNC(=O)C[C@H]1CC[C@@H]2[C@@H](COc3ccc(NC(=O)Nc4cccc(Cl)c4)cc3C(=O)N2C)O1 the results were CASP6 VEID inh 0.4.
`O=C(O)c1ccc2c3c(cccc13)C(=O)N(c1ccccc1)C2=O` gave Scp1 inh 41.5, DNMT1 inh 62.9*, SUMO1-SIM PPI -2.9, CASP6 VEID inh 50.3*, LMPTP inh 5.2, STEP block 12.5, DNMT1 confirm 1.9 and Beacon interf -1.5.
Cc1cc2cc(CNC(=O)Nc3ccccc3)ccc2n1C was read as Scp1 inh 3.1, DNMT1 inh 54.0*, SUMO1-SIM PPI -6.4, CASP6 VEID inh -0.4, LMPTP inh 6.2, STEP block 3.1, DNMT1 confirm 1.5 and Beacon interf 4.6.
Screening CN(C)CCCNc1nc(-c2ccccc2)nc2ccccc12 returned Scp1 inh -3.6, DNMT1 inh -5.5, SUMO1-SIM PPI -22.6, CASP6 VEID inh -97.7, LMPTP inh 27.8 and STEP block 0.7.
For Cc1ccccc1OCC(=O)NCCCNC(=O)c1ccncc1 the results were Scp1 inh -0.6, DNMT1 inh 77.5*, SUMO1-SIM PPI -1.6, CASP6 VEID inh -4.0, LMPTP inh -0.3, STEP block -0.7, DNMT1 confirm 1.5 and Beacon interf 3.8.
For O=C(CCCN1C(=O)/C(=C\c2ccco2)SC1=S)Nc1ccc(O)cc1C(=O)O the results were Scp1 inh 68.8*, DNMT1 inh 98.6*, SUMO1-SIM PPI 63.5*, LMPTP inh 9.2, STEP block 43.0*, DNMT1 confirm 3.8 and Beacon interf -2.5.
Screening COc1ccc(-c2cc(=O)c(C(=O)c3ccc(C)cc3)n[nH]2)cc1 returned Scp1 inh 0.7, DNMT1 inh 2.9, SUMO1-SIM PPI 5.0, CASP6 VEID inh 1.6, LMPTP inh -0.4 and STEP block 1.0.
`COc1ccc(NC(=O)Nc2ccc3c(c2)C(=O)N([C@@H](C)CO)C[C@@H](C)[C@H](CN(C)C(=O)Nc2ccc(F)cc2)O3)cc1` gave CASP6 VEID inh 0.7.
For COc1cccc(-c2cccc(NC(=O)C3CCN(Cc4ccc(C)o4)CC3)c2)c1 the results were Scp1 inh -5.3, DNMT1 inh -1.7, SUMO1-SIM PPI 3.0, CASP6 VEID inh -2.5, LMPTP inh -0.9 and STEP block 0.3.
Screening COc1cc(C(=O)OCC(=O)NC2CCS(=O)(=O)C2)c([N+](=O)[O-])cc1OC (stereo not given) returned Scp1 inh -1.4, DNMT1 inh 0.2, SUMO1-SIM PPI -11.6, CASP6 VEID inh 2.0, LMPTP inh 0.2 and STEP block 3.3.
For Clc1ccc(OCc2nn3c(-c4ccccc4)nnc3s2)c(Cl)c1 the results were Scp1 inh -3.4, DNMT1 inh 58.6*, SUMO1-SIM PPI 1.2, LMPTP inh 29.4, STEP block 4.6, DNMT1 confirm 2.6 and Beacon interf 2.9.
`N#C/C(=C\c1cn[nH]c1-c1ccccc1Br)C(=O)O` gave Scp1 inh 3.5, DNMT1 inh -1.1, SUMO1-SIM PPI -5.9, CASP6 VEID inh 1.7, LMPTP inh -1.1 and STEP block -3.2.
Cc1ccc(C(=O)Nc2cccc(C(F)(F)F)c2)cc1NC(=O)c1nccn1C was read as Scp1 inh -3.8, DNMT1 inh 56.2*!, SUMO1-SIM PPI 4.5, CASP6 VEID inh -1.5, LMPTP inh 4.2, STEP block 1.0, DNMT1 confirm 0.2 and Beacon interf 5.4.
`C=C/C(C)=C/C[C@H]1C(=C)CCC2[C@](C)(C(=O)O)CCC[C@@]21C` (stereo not given in full) gave Scp1 inh 12.2, DNMT1 inh 89.3*, SUMO1-SIM PPI 13.8, LMPTP inh 1.6, STEP block -1.1, DNMT1 confirm 1.9 and Beacon interf -6.9.
For COc1cccc(-c2ccc3c(c2)[C@@H]2[C@@H](CCN2C(=O)CN(C)C)[C@H](CO)N3C)c1 the results were CASP6 VEID inh -9.3.
CCCCCCSc1ccc(-c2nc3ccc(Cl)cn3c2NCCCC)cc1OC was read as Scp1 inh 5.0, DNMT1 inh 78.9*, SUMO1-SIM PPI -1.0, CASP6 VEID inh -0.1, LMPTP inh 2.2, STEP block -2.0, DNMT1 confirm 0.9 and Beacon interf 1.9.
`Cc1cccc2cc(CN(Cc3ccc(F)cc3)C(=O)N3CCOCC3)c(=O)[nH]c12` gave Scp1 inh -6.3, DNMT1 inh -3.7, SUMO1-SIM PPI -1.7, CASP6 VEID inh -1.6, LMPTP inh -1.2 and STEP block -1.5.
For COc1ccc(NS(=O)(=O)c2ccc(O)c(C(=O)OCC(=O)N3CCCCC3)c2)cc1 the results were Scp1 inh -3.6, DNMT1 inh 4.2, SUMO1-SIM PPI 10.5, CASP6 VEID inh 3.8, LMPTP inh -0.3 and STEP block -1.5.
For O=C(C[C@H]1C=C[C@@H](NC(=O)c2ccc3c(c2)OCO3)[C@H](CO)O1)NCc1ccc(F)cc1 the results were CASP6 VEID inh 0.2.
For O=C(Cn1c2ccc(F)cc2c2nc3n(c(=O)c21)CCS3)Nc1ccccc1C(F)(F)F the results were Scp1 inh -6.9, DNMT1 inh 16.1, SUMO1-SIM PPI 0.9, CASP6 VEID inh 0.6, LMPTP inh 5.3 and STEP block 9.9.
`COc1ccc(C(=O)N/C(=C\c2ccc(Cl)cc2)C(=O)NCc2ccncc2)cc1` gave DNMT1 inh 78.9*, SUMO1-SIM PPI -1.8, CASP6 VEID inh 0.0, LMPTP inh -2.2, STEP block -3.2, DNMT1 confirm 3.3 and Beacon interf 4.2.
Screening Brc1ccc(C2=Nn3c(nnc3-c3cccnc3)SC2)s1 returned Scp1 inh 4.2, DNMT1 inh 62.3*, SUMO1-SIM PPI -8.5, LMPTP inh 37.7, STEP block 35.8, DNMT1 confirm 0.0 and Beacon interf -5.2.
`O=C(O)CCCCC1SCC2NC(=O)NC21` (stereo not given) gave Scp1 inh -1.3, DNMT1 inh 81.5*, SUMO1-SIM PPI -1.4, CASP6 VEID inh -1.3, LMPTP inh -1.5, STEP block -0.1, DNMT1 confirm 2.5 and Beacon interf 2.9.
CCOC(=O)c1sc2ncnc(NCC(c3cccs3)N(C)C)c2c1C (stereo not given) was read as Scp1 inh -8.0, DNMT1 inh -11.2, SUMO1-SIM PPI -7.7, LMPTP inh 0.0 and STEP block 3.9.
O=C(/C=C/c1ccco1)Oc1cccc2cccnc12 was read as Scp1 inh 10.4, DNMT1 inh 6.2, SUMO1-SIM PPI -12.3, CASP6 VEID inh 13.3, LMPTP inh -1.3 and STEP block 1.8.

Screening data (PubChem BioAssay)
